Reference: ChEMBL document CHEMBL4145617, “Chloramphenicol Derivatives with Antibacterial Activity Identified by Functional Metagenomics” (2018)
Values after ≈ are worked out from the molar mass of the structure shown. Active and inactive are the calls of the source. The calls are words filed in the database; no cut-off is given here.

Tests used:
[1] = tested on: Mycobacterium tuberculosis; assay: Antimycobacterial activity against Mycobacterium tuberculosis ATCC 25177 after 5 days by Alamar blue based CLSI method; assay type: functional; conditions: H37Ra, 120 h
[2] = tested on: Mycobacterium intracellulare; assay: Antimycobacterial activity against Mycobacterium intracellulare ATCC 23068 after 70 to 74 hrs by Alamar blue based CLSI method; assay type: functional
Pseudomonas aeruginosa = assay: Antimicrobial activity against Pseudomonas aeruginosa ATCC 2108 at 200 ug/ml by Alamar blue based CLSI method; assay type: functional, organism-based
Staphylococcus aureus [3] = assay: Antimicrobial activity against methicillin-resistant Staphylococcus aureus ATCC 1708 at 200 ug/ml by Alamar blue based CLSI method; assay type: functional, organism-based
Summary of the method: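 S. aureus ATCC 1708 tested by a modified CLSI method. Samples were dissolved in DMSO and serially diluted in 20% DMSO/saline, and final test concentrations were 1/100th of the DMSO stock. MIC was taken as the lowest concentration with no detectable growth.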

Staphylococcus aureus [4] = assay: Growth inhibition of Staphylococcus aureus EAMC30 at 62.5 ug/ml by Alamar blue based CLSI method relative to control; assay type: functional; conditions: read-out: GI
Escherichia coli = assay: Antimicrobial activity against Escherichia coli ATCC 2452 at 200 ug/ml by Alamar blue based CLSI method; assay type: functional, organism-based

SMILES | MIC [1] | MIC [2] | Activity (Pseudomonas aeruginosa) | Activity (Staphylococcus aureus [3]) | inhibition of growth at 62.5 µg/mL (Staphylococcus aureus [4]) | Activity (Escherichia coli)
O=C(N[C@H](CO)[C@H](O)c1ccc([N+](=O)[O-])cc1)C(Cl)Cl [CHLORAMPHENICOL] | > 100 µg/mL | 25 µg/mL (≈ 77.4 µM) | – | – | – | –
CCC(=O)OC[C@@H](NC(=O)C(Cl)Cl)[C@H](OC(=O)CC)c1ccc([N+](=O)[O-])cc1 | – | – | inactive | inactive | 40% | inactive
CCCC(=O)OC[C@@H](NC(=O)C(Cl)Cl)[C@H](OC(=O)CCC)c1ccc([N+](=O)[O-])cc1 | – | – | inactive | inactive | 11% | inactive
O=C(/C=C/c1ccccc1)O[C@H](c1ccc([N+](=O)[O-])cc1)[C@@H](CO)NC(=O)C(Cl)Cl | – | – | – | – | 35% | –
CC(=O)O[C@H](c1ccc([N+](=O)[O-])cc1)[C@@H](CO)NC(=O)C(Cl)Cl | – | 25 µg/mL (≈ 68.5 µM) | – | – | – | –
CC(=O)OC[C@@H](NC(=O)C(Cl)Cl)[C@H](O)c1ccc([N+](=O)[O-])cc1 | – | 25 µg/mL (≈ 68.5 µM) | inactive | inactive | 15% | inactive
CCCC(=O)OC[C@@H](NC(=O)C(Cl)Cl)[C@H](O)c1ccc([N+](=O)[O-])cc1 | – | – | inactive | inactive | 36% | inactive
CCCC(=O)OC[C@@H](NC(=O)C(Cl)Cl)[C@H](OC(=O)CC)c1ccc([N+](=O)[O-])cc1 | – | – | inactive | inactive | – | inactive
CCC(=O)OC[C@@H](NC(=O)C(Cl)Cl)[C@H](OC(C)=O)c1ccc([N+](=O)[O-])cc1 | – | – | inactive | inactive | – | inactive
CC(=O)OC[C@@H](NC(=O)C(Cl)Cl)[C@H](OC(C)=O)c1ccc([N+](=O)[O-])cc1 | – | – | inactive | inactive | – | inactive
CCCC(=O)O[C@H](c1ccc([N+](=O)[O-])cc1)[C@@H](COC(=O)CC)NC(=O)C(Cl)Cl | – | – | inactive | inactive | – | inactive
CCC(=O)OC[C@@H](NC(=O)C(Cl)Cl)[C@H](O)c1ccc([N+](=O)[O-])cc1 | – | – | inactive | inactive | 72% | inactive
O=C(O[C@H](c1ccc([N+](=O)[O-])cc1)[C@@H](CO)NC(=O)C(Cl)Cl)c1ccc([N+](=O)[O-])cc1 | 50 µg/mL (≈ 106 µM) | 12.5 µg/mL (≈ 26.5 µM) | – | – | 59% | –
